Records with an inconclusive call do not appear.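 Rule for the calls, unless noted: active = RAM network inhibition above 8.4% in each of two replicates, 3 SD over the compound average; inconclusive = above 8.4% inhibition in only one replicate; inactive = 8.4% inhibition or less in each replicate.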
Experiments:
[1] = S. cerevisiae growth inhibition in permissive medium (OD615), pilot counter-assay for S. cerevisiae lifespan shortening project, permissive growth control (AID 705;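 active = growth inhibition above 25% in both replicates, a cutoff set 3 SD above the mean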); conditions: OD615, 24 h, at 10 µM, hits give high values
Summary of the method: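 System: Engineered DeaD yeast | Buffer or medium: SC raffinose/galactose permissive medium | Incubation: Cells pre-grown 4 h, then 24 h compound exposure, 30 °C humidified | Measured by: Absorbance (optical density) at 615 nm | Read-out: Reduction in yeast growth (OD615)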

[2] = S. cerevisiae growth inhibition in restrictive medium, OD615, pilot screen, restrictive growth control, yeast lifespan reduction project (AID 706;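 active = growth inhibition above a set limit, 3 SD over mean compound inhibition, in both replicates, cut at about 43% in these data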;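 note: modified DeaD lifespan yeast strain shifted to restrictive glucose medium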); conditions: OD615, 48 h, at 10 µM, hits give high values
Summary of the method: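 Material: modified S. cerevisiae; Medium: glucose-based CSMM-D restrictive medium; Compound dosing: one concentration, 10 µM final, 0.25% DMSO; Incubation: 48 h compound exposure at 30 °C; Measured by: OD615.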

[3] = doxorubicin toxicity protection in MRP-1 cells – H69AR cells, CellTiter-Glo, duplicate, MRP-1 activator project, pilot screen (AID 807;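 active = viability increase at or above a cutoff of the median across tested compounds plus 3 SD, cut at about 8.5% in these data, passing the limit was not always enough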;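 note: compound pretreatment 18-22 h then 72 h combined with doxorubicin; 0% = doxorubicin alone and 100% = vehicle without doxorubicin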); conditions: H69AR viability with doxorubicin, CellTiter-Glo luminescence; at 10 µM; hits give high values
[4] = viability of HCT116 without oncogenic beta-catenin – human colon tumor cells, pilot screen (AID 823;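 active = cell viability at or below a set limit in both duplicate runs, the limit being the all-compound median minus 4 SD, cut at about 23% in these data, passing the limit was not always enough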;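 note: 0% = wells killed by 20 µM Hyamine and 100% = untreated DMSO cell wells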); conditions: HCT116 beta-catenin knockout viability, CellTiter-Glo, 60 h; at 10 µM; hits give low values
[5] = viability of PTEN-null HCT116 cells – cell-based, HCT116 clonal line, CellTiter-Glo, pilot screen (AID 824;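 active = viability at or below 27.92% in each of two runs, the all-compound median minus 4 SD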;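 note: 0% = 20 µM Hyamine control and 100% = vehicle cell control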); conditions: HCT116 PTEN-deleted viability, 60 h, at 10 µM, hits give low values
[6] = RAM pathway blockade in budding yeast – dse1pr::URA3 reporter, 5-FOA selection, pilot screen (AID 869;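 active = inhibition over a set limit, the all-compound mean plus 3 SD, in both replicate runs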;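 note: 0% = DMSO wells with no growth and 100% = 10 µM 1-NA-PP1 with full growth; RAM network block rescues cells from 5-FOA so hits raise OD615 growth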); conditions: S. cerevisiae dse1pr::URA3 5-FOA growth, OD615, 2 d; at 10 µM; hits give high values; strain carries analog-sensitive mutant Cbk1 kinase
[7] = RAM signaling pathway blockade in yeast – S. cerevisiae, Pdr1DBD-CYC8 efflux-inhibited sensitized strain, primary screen (AID 1298);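 note: 0% = DMSO untreated cells without growth and 100% = 10 µM 1-NA-PP1 full growth; higher means more yeast growth rescued from 5-FOA killing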; conditions: S. cerevisiae cbk1-as DSE1-URA3 strain, 5-FOA growth OD615, 2 d; at 50 µM; hits give high values

COc1ccccc1N1CCN(c2cc(C)nc3nc(C)nn23)CC1
inactive: growth inhibition [1] -9.41% | growth inhibition [2] -13.6% | viability increase [3] -4.75% | viability [4] 85.7% | viability [5] 83.6% | inhibition [6] 2.03% | RAM network inhibition [7] -0.21%

CCC(C)OC(=O)C1=C(C)NC(=O)NC1c1ccc(F)cc1 (stereo unspecified)
inactive: growth inhibition [1] -8.18% | growth inhibition [2] -18.7% | viability increase [3] -2.13% | viability [4] 97% | viability [5] 92.7% | inhibition [6] 1.36% | RAM network inhibition [7] 2.77%

O=C1C(O)CC2c3ccccc3CC3(CCCC3)N12 (stereo unspecified)
inactive: growth inhibition [1] -14.1% | growth inhibition [2] -11.3% | viability increase [3] -0.65% | viability [4] 99.4% | viability [5] 90.4% | inhibition [6] 0.65% | RAM network inhibition [7] 8.18%

COc1ccc(Cl)cc1S(=O)(=O)N1CCN(C)CC1
inactive: growth inhibition [1] 1.3% | growth inhibition [2] -7.12% | viability increase [3] -2.26% | viability [4] 100% | viability [5] 86.8% | inhibition [6] 1.67% | RAM network inhibition [7] 5.97%

Cn1nnnc1SCC(=O)Nc1ccc(N2CCOCC2)cc1
inactive: growth inhibition [1] -4.58% | growth inhibition [2] 7.83% | viability increase [3] -1.01% | viability [4] 95.8% | viability [5] 97.5% | inhibition [6] 0.97% | RAM network inhibition [7] 0.68%

C=C(C)CSc1nnc(-c2cc(OC)c(OC)c(OC)c2)n1N
inactive: growth inhibition [1] 8.03% | growth inhibition [2] 7.75% | viability increase [3] -1.01% | viability [4] 95.2% | viability [5] 97.8% | inhibition [6] 0.94% | RAM network inhibition [7] 4%

N#Cc1c(SCC(N)=O)nc2c(c1-c1ccc(O)cc1)CCCC2
inactive: growth inhibition [1] -15.2% | growth inhibition [2] -15.6% | viability increase [3] -1.33% | viability [4] 94.5% | viability [5] 93.6% | inhibition [6] 3.51% | RAM network inhibition [7] 4.51%

O=C(NCCc1csc(-c2cccnc2)n1)c1cccs1
inactive: growth inhibition [1] 1.53% | growth inhibition [2] 4.78% | viability increase [3] -0.87% | viability [4] 103% | viability [5] 106% | inhibition [6] 1.27% | RAM network inhibition [7] 0.68%

CCN1CCN(Cc2nc3c(c(=O)n(C)c(=O)n3C)n2Cc2ccc(Cl)cc2Cl)CC1
inactive: growth inhibition [1] -9.72% | growth inhibition [2] -16.2% | viability increase [3] -3.62% | viability [4] 99.1% | viability [5] 98.8% | inhibition [6] 0.615% | RAM network inhibition [7] 1.52%

CCCCn1ccc(=O)c2c(C(F)(F)F)nccc21
inactive: growth inhibition [1] -6.65% | growth inhibition [2] -11.4% | viability increase [3] -3.12% | viability [4] 87.8% | viability [5] 84.4% | inhibition [6] 1.19% | RAM network inhibition [7] -0.41%

Cc1ccccc1S(=O)(=O)Cc1ccc(C(=O)N2CCN(C3CCCCC3)CC2)o1
inactive: growth inhibition [1] -9.92% | growth inhibition [2] -5.71% | viability increase [3] -1.48% | viability [4] 95.1% | viability [5] 89.6% | inhibition [6] 0.385% | RAM network inhibition [7] 4.62%

CC1=CS/C(=C(/C#N)C(=O)NCc2ccco2)N1c1ccccc1
inactive: growth inhibition [1] -0.435% | growth inhibition [2] -4.64% | viability increase [3] -2.99% | viability [4] 117% | viability [5] 97.6% | inhibition [6] 2.08% | RAM network inhibition [7] 1.49%

CC(C)CCn1c(SCC(N)=O)nc2c1c(=O)n(C)c(=O)n2C
inactive: growth inhibition [1] -11.8% | growth inhibition [2] -14.9% | viability increase [3] 0.12% | viability [4] 103% | viability [5] 102% | inhibition [6] -0.76% | RAM network inhibition [7] 2%

CC1CCc2nn(CC(=O)Nc3c(F)cc(F)cc3Br)cc2C1 (stereo unspecified)
inactive: growth inhibition [1] -5.22% | growth inhibition [2] -6.17% | viability increase [3] 2.17% | viability [4] 102% | viability [5] 90.3% | inhibition [6] 1.84% | RAM network inhibition [7] 1.57%

COc1ccc(-n2c(SCC(=O)Nc3nccs3)nc3c(c2=O)SC(C)C3)cc1 (stereo unspecified)
inactive: growth inhibition [1] -7.21% | growth inhibition [2] -3.74% | viability increase [3] -2.46% | viability [4] 97.1% | viability [5] 93% | inhibition [6] 1.56% | RAM network inhibition [7] 7.02%

O=C(O)C1(P(=O)(c2ccccc2)c2ccccc2)CCC1
inactive: growth inhibition [1] -13.9% | growth inhibition [2] -5.79% | viability increase [3] -0.11% | viability [4] 99.6% | viability [5] 99.3% | inhibition [6] 1.34% | RAM network inhibition [7] 3.04%

CCOC(=O)C1CCCN(c2cc(=O)n(-c3ccccc3Cl)c(=O)[nH]2)C1 (stereo unspecified)
inactive: growth inhibition [1] -3.86% | growth inhibition [2] -18.9% | viability increase [3] -1.99% | viability [4] 89.7% | viability [5] 94.5% | inhibition [6] 1.53% | RAM network inhibition [7] 0.31%

CC(c1ccccc1F)n1cc(C(=O)NCc2ccncc2)nn1 (stereo unspecified)
inactive: growth inhibition [1] -19.2% | growth inhibition [2] -8.25% | viability increase [3] -0.75% | viability [4] 96.3% | viability [5] 94.9% | inhibition [6] 1.86% | RAM network inhibition [7] 4.53%

COC(=O)c1ccc(C2C(C(=O)Nc3ccc(C)cc3C)=C(C)Nc3ncnn32)cc1 (stereo unspecified)
inactive: growth inhibition [1] 2.06% | growth inhibition [2] 9.76% | viability increase [3] -2.32% | viability [4] 97.2% | viability [5] 92.9% | inhibition [6] 2.46% | RAM network inhibition [7] 8.36%

CCCCNC(=O)CC1Nc2ccccc2NC1=O (stereo unspecified)
inactive: growth inhibition [1] 5.04% | growth inhibition [2] 4.59% | viability increase [3] -2.91% | viability [4] 113% | viability [5] 93% | inhibition [6] 0.83% | RAM network inhibition [7] 5.83%

CCOC(=O)CSCc1nc(-c2ccc(Cl)cc2)oc1C
inactive: growth inhibition [1] -11.6% | growth inhibition [2] -8.34% | viability increase [3] 1.98% | viability [4] 94.8% | viability [5] 89.8% | inhibition [6] 1.97% | RAM network inhibition [7] -1.32%

CCn1c(-c2ccccc2O)n[nH]c1=S
inactive: growth inhibition [1] 1.96% | growth inhibition [2] 25.6% | viability increase [3] -0.52% | viability [4] 93.7% | viability [5] 95.4% | inhibition [6] -0.54% | RAM network inhibition [7] 0.81%

COC(=O)c1ccccc1NS(=O)(=O)c1cn(C)c(=O)n(C)c1=O
inactive: growth inhibition [1] -1.82% | growth inhibition [2] -6.46% | viability increase [3] -1.59% | viability [4] 101% | viability [5] 92.6% | inhibition [6] 0.585% | RAM network inhibition [7] 1.2%

CCN(CC)Cc1c(O)ccc2c(-c3ccccc3)cc(=O)oc12
inactive: growth inhibition [1] -5.29% | growth inhibition [2] -1.64% | viability increase [3] -1.73% | viability [4] 94.3% | viability [5] 94.7% | inhibition [6] 1.23% | RAM network inhibition [7] 1.08%

O=C(NC1CCN(Cc2ccccc2)CC1)C1CCCN(c2nnc(-n3cccc3)s2)C1 (stereo unspecified)
inactive: growth inhibition [1] -4.03% | growth inhibition [2] 11.1% | viability increase [3] -4.97% | viability [4] 93.1% | viability [5] 84.5% | inhibition [6] 0.085% | RAM network inhibition [7] 0.11%

CC(=O)CSc1nc2ccc(Nc3nc(N4CCOCC4)nc(N4CCOCC4)n3)cc2s1
inactive: growth inhibition [1] 15.1% | growth inhibition [2] 38.6% | viability increase [3] -5.89% | viability [4] 66.6% | viability [5] 73.5% | inhibition [6] 0.87% | RAM network inhibition [7] 7.76%

CCCC(=O)c1ccc(N2CCOCC2)c(F)c1
inactive: growth inhibition [1] -7.96% | growth inhibition [2] -9.48% | viability increase [3] 5.59% | viability [4] 98.7% | viability [5] 98.2% | inhibition [6] -0.25% | RAM network inhibition [7] 0.58%

COc1ccc(CCN2CC34C=CC(O3)C(C(=O)NCc3ccccc3)C4C2=O)cc1OC (stereo unspecified)
inactive: growth inhibition [1] -2.83% | growth inhibition [2] -11.6% | viability increase [3] -1.24% | viability [4] 95.2% | viability [5] 93.9% | inhibition [6] 0.89% | RAM network inhibition [7] 9.27%

CC(C)OC(=O)c1nnc(Cc2ccc(F)cc2)o1
inactive: growth inhibition [1] 4.28% | growth inhibition [2] 8.2% | viability increase [3] 2.12% | viability [4] 113% | viability [5] 107% | inhibition [6] 0.82% | RAM network inhibition [7] 7.85%

CCCCCOC(=O)C1=C(C)NC(=O)NC1c1ccccc1OCC (stereo unspecified)
inactive: growth inhibition [1] -2.38% | growth inhibition [2] 11.9% | viability increase [3] -0.2% | viability [4] 69.8% | viability [5] 69.7% | inhibition [6] 0.45% | RAM network inhibition [7] 1.97%

CC(=NCCc1ccccc1)C1=C(O)CSC1=O
inactive: growth inhibition [1] -3.27% | growth inhibition [2] -6.07% | viability increase [3] -1.75% | viability [4] 99.4% | viability [5] 96.3% | inhibition [6] 0.97% | RAM network inhibition [7] 1%

NC(=O)CSc1nnc(-c2ccncc2)n1-c1ccc(Cl)cc1
inactive: growth inhibition [1] -5.39% | growth inhibition [2] 0.11% | viability increase [3] -1.78% | viability [4] 97.7% | viability [5] 94.1% | inhibition [6] 0.785% | RAM network inhibition [7] 1.57%

CC1CCN(CC(C)OC(=O)c2ccc3c(c2)OCCO3)CC1 (stereo unspecified)
inactive: growth inhibition [1] -8.49% | growth inhibition [2] 6.58% | viability increase [3] -0.68% | viability [4] 112% | viability [5] 105% | inhibition [6] 1.62% | RAM network inhibition [7] 3.4%
